In ChEMBL document CHEMBL3232877, “Synthesis and activity of tumor-homing peptide iRGD and histone deacetylase inhibitor valproic acid conjugate” (2014):
Positions of bridges follow the written chain, without caps; N, C: chain ends. Residues, ends and D or L forms follow the SMILES beside them. *: point of attachment. Pentanoyl(2-Pr) = CCCC(CCC)C(=O)*

What was measured:
Type in all cases: functional
DU-145 [1] = experiment: Cell cycle arrest in human DU145 cells assessed as accumulation of cells at G1 phase at 1.5 mM after 24 hrs by flow cytometry (Rvb =64.7 %)
DU-145 [2] = experiment: Cytotoxicity against human DU145 cells assessed viable cells at 1.5 mM after 72 hrs by CCK-8 assay (reference value: 100.00 +/- 2.47 %)
How it was run: (§1)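 DU-145 cells exposed 72 h to drug or drug equivalent at 0.5 mM or 1.5 mM. Viable cells read by CCK-8, absorbance 450 nm (630 nm reference). Viability % = treated viable cells / mean of untreated group (set 100%); reported as mean ± SEM; one-way ANOVA with Tukey test.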

DU-145 [3] = experiment: Cell cycle arrest in human DU145 cells assessed as accumulation of cells at G2 phase at 1.5 mM after 24 hrs by flow cytometry (reference value: 22.1 %)
DU-145 [4] = experiment: Cytotoxicity against human DU145 cells assessed viable cells at 0.5 mM after 72 hrs by CCK-8 assay (reference value: 99.97 +/- 0.84 %); how it was run: as §1

With `CC(C)C[C@H](NC(=O)[C@H](Cc1ccccc1)NC(=O)CN)C(=O)NCC(=O)N[C@H]1CSSC[C@@H](C(N)=O)NC(=O)[C@H](CC(=O)O)NC(=O)[C@@H]2CCCN2C(=O)CNC(=O)[C@H](CCCCN)NC(=O)[C@H](CC(=O)O)NC(=O)CNC(=O)[C@H](CCCNC(=N)N)NC1=O` (H-GFLGCRGDKGPDC-NH2; disulfide 5-13) the Activity (DU-145 [1]) was 73.7%, the Activity (DU-145 [2]) was 58.67% and the Activity (DU-145 [3]) was 17.7%. It also gave an Activity (DU-145 [4]) of 70.52%.

Work on `CCCC(CCC)C(=O)NCC(=O)N[C@@H](Cc1ccccc1)C(=O)N[C@@H](CC(C)C)C(=O)NCC(=O)N[C@H]1CSSC[C@@H](C(N)=O)NC(=O)[C@H](CC(=O)O)NC(=O)[C@@H]2CCCN2C(=O)CNC(=O)[C@H](CCCCN)NC(=O)[C@H](CC(=O)O)NC(=O)CNC(=O)[C@H](CCCNC(=N)N)NC1=O` ({Pentanoyl(2-Pr)}-GFLGCRGDKGPDC-NH2; disulfide 5-13) yielded an Activity (DU-145 [1]) of 76.3%, an Activity (DU-145 [2]) of 38.96% and an Activity (DU-145 [3]) of 15.7%. It also gave an Activity (DU-145 [4]) of 69.3%.

For `CCCC(CCC)C(=O)O` [VALPROIC ACID], the Activity (DU-145 [1]) was 62.5%, the Activity (DU-145 [2]) was 79.87% and the Activity (DU-145 [3]) was 25.8%. For the same compound, the Activity (DU-145 [4]) was 99.56%.
